Measured values from ChEMBL document CHEMBL1137637, “Quinuclidine derivatives as potential antiparasitics” (Antimicrob Agents Chemother, 2007).
Converted amounts (≈) assume the structure as drawn.

Columns and labels:
Trypanosoma cruzi = assay: Antitrypanosomal activity against trypomastigotes of Trypanosoma cruzi Tulahuen C2C4 containing lacZ gene in rat L6 cells after 4 days by chlorophenol red-beta-D-galactopyranoside/Nonidet assay; assay type: functional, organism-based; settings: Tulahuen C2C4, L6, 96 h
How it was run: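 L-6 rat myoblasts seeded at 2,000 cells/well in RPMI 1640 with 10% FBS and 2 mM L-glutamine. After 24 h, 5,000 T. cruzi Tulahuen C2C4 lacZ trypomastigotes added with serial drug dilution. Incubated at 37°C in 5% CO2 for 4 days. CPRG/Nonidet substrate added and colour read at 540 nm after 2–4 h. IC50 from sigmoidal curve. Duplicate determinations.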

Leishmania amazonensis [1] = assay: Inhibition of sterol biosynthesis in Leishmania mexicana amazonensis promastigotes assessed as reduction in exogenous cholesterol level at 10 uM after 96 hrs by gas-liquid chromatography; assay type: functional; design: scale not given: the % may be the effect or the level left
How it was run: (§1)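 L. mexicana promastigotes exposed to compound for 96 h. Total lipids extracted and neutral sterols separated from polar lipids by silicic acid column chromatography. Sterols analysed by TLC and by quantitative capillary gas-liquid chromatography with mass spectrometry. Composition expressed as mass % of free sterols, compared with untreated control.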

Leishmania amazonensis [2] = assay: Inhibition of sterol biosynthesis in Leishmania mexicana amazonensis promastigotes assessed as reduction in endogenous episterol level at 10 uM after 96 hrs by gas-liquid chromatography; assay type: functional; design: scale not given: the % may be the effect or the level left; how it was run: as §1
[3] = tested on: Trypanosoma brucei rhodesiense; assay: Trypanocidal activity against Trypanosoma brucei rhodesiense STIB 900 bloodstream form after 72 hrs by resazurin assay; assay type: functional, organism-based; settings: STIB 900, 72 h
How it was run: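 T. b. rhodesiense STIB 900 bloodstream forms in MEM with 2-mercaptoethanol and 15% heat-inactivated horse serum, with serial drug dilutions. Incubated 72 h at 37°C in 5% CO2. Resazurin added for 2–4 h more, fluorescence read at ex 536/em 588 nm. IC50 from sigmoidal curve. Duplicate, with an independent repeat for actives.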

Leishmania amazonensis [4] = assay: Inhibition of sterol biosynthesis in Leishmania mexicana amazonensis promastigotes assessed as reduction in endogenous 5-dehydro episterol level at 10 uM after 96 hrs by gas-liquid chromatography; assay type: functional; design: scale not given: the % may be the effect or the level left; how it was run: as §1
Leishmania donovani = assay: Antileishmanial activity against Leishmania donovani MHOM/ET/67/L82 axenic amastigotes after 72 hrs by resazurin assay; assay type: functional, organism-based; settings: MHOM/ET/67/L82, 72 h
How it was run: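 L. donovani MHOM/ET/67/L82 amastigotes grown axenically at 37°C in synthetic minimal medium at pH 5.4 with 10% heat-inactivated FBS under 5% CO2. 1 × 10⁵ amastigotes per well with seven threefold dilutions, 30 to 0.041 μg/ml. After 72 h, resazurin added for 2–4 h more. Fluorescence read at ex 536/em 588 nm. IC50 taken from sigmoidal curve. Run in duplicate, with an independent repeat for actives.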

Plasmodium falciparum = assay: Antiplasmodial activity after 48 hrs against chloroquine and pyrimethamine-resistant Plasmodium falciparum K1 in human erythrocytes by [3H]hypoxanthine uptake; assay type: functional, organism-based
How it was run: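 P. falciparum K1 in human red cells in RPMI 1640 with 5% Albumax, exposed to serial drug dilutions. Incubated 48 h at 37°C under reduced oxygen, then 0.5 μCi [³H]hypoxanthine per well for 24 h more. Cells harvested onto glass-fibre filters and counted by scintillation. Result expressed as % of untreated control, with IC50 from sigmoidal curve. Duplicate, plus an independent repeat for actives.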

Squalene synthase = molecular target: T1, Squalene synthase (Homo sapiens, UniProt P37268); assay: Inhibition of human recombinant squalene synthase expressed in Escherichia coli BL21(DE3 pLysS) up to 1 uM by liquid scintillation counter
T1 sequence (P37268 whole entry): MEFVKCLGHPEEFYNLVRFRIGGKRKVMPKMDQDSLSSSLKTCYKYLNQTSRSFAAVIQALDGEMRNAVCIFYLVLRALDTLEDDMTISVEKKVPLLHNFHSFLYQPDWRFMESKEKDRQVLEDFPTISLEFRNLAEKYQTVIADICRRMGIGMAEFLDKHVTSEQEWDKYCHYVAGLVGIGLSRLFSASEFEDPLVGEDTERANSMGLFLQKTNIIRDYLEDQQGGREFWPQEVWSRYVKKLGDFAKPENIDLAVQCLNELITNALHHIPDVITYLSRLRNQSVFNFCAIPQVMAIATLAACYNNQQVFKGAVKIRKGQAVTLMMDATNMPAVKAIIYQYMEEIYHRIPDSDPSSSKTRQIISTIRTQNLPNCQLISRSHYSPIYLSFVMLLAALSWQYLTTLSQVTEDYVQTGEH
How it was run: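 Human SQS in extracts of E. coli BL21(DE3 pLysS) carrying pHSS16, assayed under the same conditions as the L. major enzyme. Buffer: phosphate pH 7.4, MgCl2, CHAPS, Tween 80, DTT, BSA, and NADPH with a regenerating system. Substrate 0.5 μM radiolabelled farnesyl pyrophosphate. Squalene band radioactivity counted by scintillation.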

Leishmania amazonensis [5] = assay: Inhibition of sterol biosynthesis in Leishmania mexicana amazonensis promastigotes assessed as reduction in endogenous cholesta-7,24-dien-3beta-ol level at 10 uM after 96 hrs by gas-liquid chromatography; assay type: functional; design: scale not given: the % may be the effect or the level left; how it was run: as §1
L6 = assay: Cytotoxicity against rat L6 cells after 72 hrs by resazurin assay; assay type: cell-based; settings: L6, 72 h
How it was run: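 L-6 cells seeded at 4 × 10⁴ cells/ml in RPMI 1640 with 10% FBS and 2 mM L-glutamine. After 24 h, medium replaced with serial drug dilution and incubated for 72 h at 37°C in 5% CO2. Resazurin added for 2–4 h, fluorescence read at ex 536/em 588 nm. IC50 from sigmoidal curve. Duplicate, with an independent repeat for actives.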

[6] = molecular target: T2, Farnesyltransferase, putative (Leishmania major, UniProt Q4Q5W4); assay: Inhibition of Leishmania major recombinant squalene synthase expressed in Escherichia coli by liquid scintillation counter
T2 sequence (Q4Q5W4 whole entry): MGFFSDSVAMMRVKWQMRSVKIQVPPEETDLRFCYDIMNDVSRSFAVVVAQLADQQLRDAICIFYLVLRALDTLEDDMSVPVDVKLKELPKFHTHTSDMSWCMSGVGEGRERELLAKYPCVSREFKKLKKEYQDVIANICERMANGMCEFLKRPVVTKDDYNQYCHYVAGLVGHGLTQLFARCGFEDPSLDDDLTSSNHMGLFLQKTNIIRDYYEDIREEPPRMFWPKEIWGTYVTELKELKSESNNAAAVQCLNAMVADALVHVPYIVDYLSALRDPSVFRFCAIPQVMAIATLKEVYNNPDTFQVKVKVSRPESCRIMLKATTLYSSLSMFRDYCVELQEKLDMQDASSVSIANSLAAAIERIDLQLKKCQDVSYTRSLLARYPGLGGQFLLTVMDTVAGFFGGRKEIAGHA
How it was run: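 Soluble E. coli extract expressing L. major SQS truncated by 16 N-terminal and 40 C-terminal residues. Buffer: 50 mM phosphate pH 7.4, 20 mM MgCl2, 5 mM CHAPS, 1% Tween 80, 10 mM DTT, BSA, 0.25 mM NADPH, and a glucose-6-phosphate/G6PDH regenerating system. Substrate 0.5 μM radiolabelled farnesyl pyrophosphate. Squalene band counted by scintillation. IC50 from hyperbolic plot of five concentrations in duplicate, usually run twice.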

Leishmania amazonensis [7] = assay: Inhibition of sterol biosynthesis in Leishmania mexicana amazonensis promastigotes assessed as reduction in endogenous cholesta-5,7,24-trien-3beta-ol level at 10 uM after 96 hrs by gas-liquid chromatography; assay type: functional; design: scale not given: the % may be the effect or the level left; how it was run: as §1
Leishmania amazonensis [8] = assay: Antileishmanial activity against Leishmania mexicana amazonensis promastigotes by trypan blue exclusion method; assay type: functional, organism-based
How it was run: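 L. mexicana amazonensis promastigotes cultured in liver infusion-tryptose medium with lactalbumin and 10% FCS at 26°C, unagitated. Cultures started at 2 × 10⁶ cells/ml and drug added at 0.5–1 × 10⁷ cells/ml. Density counted by electronic particle counter and hemocytometer. Viability by trypan blue exclusion. Triplicate growth experiments.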

Leishmania amazonensis [9] = assay: Inhibition of sterol biosynthesis in Leishmania mexicana amazonensis promastigotes assessed as reduction in endogenous cholesta-5,7,24-trien-3beta-ol level at 3 uM after 96 hrs by gas-liquid chromatography; assay type: functional; design: scale not given: the % may be the effect or the level left; how it was run: as §1
Leishmania amazonensis [10] = assay: Inhibition of sterol biosynthesis in Leishmania mexicana amazonensis promastigotes assessed as reduction in endogenous 5-dehydro episterol level at 3 uM after 96 hrs by gas-liquid chromatography; assay type: functional; design: scale not given: the % may be the effect or the level left; how it was run: as §1
Leishmania amazonensis [11] = assay: Inhibition of sterol biosynthesis in Leishmania mexicana amazonensis promastigotes assessed as reduction in endogenous episterol level at 3 uM after 96 hrs by gas-liquid chromatography; assay type: functional; design: scale not given: the % may be the effect or the level left; how it was run: as §1
Leishmania amazonensis [12] = assay: Inhibition of sterol biosynthesis in Leishmania mexicana amazonensis promastigotes assessed as reduction in exogenous cholesterol level at 3 uM after 96 hrs by gas-liquid chromatography; assay type: functional; design: scale not given: the % may be the effect or the level left; how it was run: as §1
Leishmania amazonensis [13] = assay: Inhibition of sterol biosynthesis in Leishmania mexicana amazonensis promastigotes assessed as reduction in endogenous cholesta-7,24-dien-3beta-ol level at 3 uM after 96 hrs by gas-liquid chromatography; assay type: functional; design: scale not given: the % may be the effect or the level left; how it was run: as §1

| Structure (SMILES) | IC50 (Trypanosoma cruzi) | Activity (Leishmania amazonensis [1]) | Activity (Leishmania amazonensis [2]) | IC50 [3] | Activity (Leishmania amazonensis [4]) | IC50 (Leishmania donovani) | IC50 (Plasmodium falciparum) | IC50 (Squalene synthase) | Activity (Leishmania amazonensis [5]) | IC50 (L6) | IC50 [6] | Activity (Leishmania amazonensis [7]) | MIC (Leishmania amazonensis [8]) | Activity (Leishmania amazonensis [9]) | Activity (Leishmania amazonensis [10]) | Activity (Leishmania amazonensis [11]) | Activity (Leishmania amazonensis [12]) | Activity (Leishmania amazonensis [13]) |
| --- | --- | --- | --- | --- | --- | --- | --- | --- | --- | --- | --- | --- | --- | --- | --- | --- | --- | --- |
| C(=C1/CN2CCC1CC2)/c1ccccc1 | > 151 µM | 10.6% | 12.2% | 16 µM | 70.7% | > 151 µM | 800 nM | Not Active | 2.8% | 382 µM | > 1000 nM | 3.7% | > 10 µM | – | – | – | – | – |
| OC[C@H]1CC2CCN1C[C@@H]2C#Cc1ccc(OCc2ccccc2)cc1 (stereo not given in full) | 3.1 µM | >99% | – | 1.2 µM | – | 8 µM | 1100 nM | – | – | 16.6 µM | > 1000 nM | – | 10 µM (≈ 3.47 µg/mL) | 10.7% | 63.2% | 14.2% | 21.2% | – |
| c1ccc2cc(CC3CN4CCC3CC4)ccc2c1 (stereo not given) | 25.4 µM | – | – | 2.5 µM | – | > 119 µM | 1800 nM | Not Active | – | 98.2 µM | > 1000 nM | – | 3 µM (≈ 0.754 µg/mL) | 11.2% | 49.6% | 9.3% | 26.4% | 3.5% |
| C(=C1/CN2CCC1CC2)/c1ccc(C2OCCO2)cc1 | 46 µM | 25.4% | 14.2% | 5.5 µM | 16.1% | 82.1 µM | 12300 nM | Not Active | – | 136 µM | > 1000 nM | 18.5% | > 10 µM | – | – | – | – | – |
| O=Cc1ccc(/C=C2\CN3CCC2CC3)cc1 | > 132 µM | 11.2% | 8.2% | 13.1 µM | 62% | > 132 µM | > 22000 nM | Not Active | 4.6% | > 396 µM | > 1000 nM | 14% | > 10 µM | – | – | – | – | – |
| OC[C@@H]1CC2CCN1C[C@@H]2C#Cc1ccc(OCc2ccccc2)cc1 (stereo not given in full) | 3.4 µM | >99% | – | 1.2 µM | – | 7.4 µM | 600 nM | – | – | 16.1 µM | > 1000 nM | – | 10 µM (≈ 3.47 µg/mL) | – | – | 22.7% | 61.4% | 15.9% |
| C(=C1/CN2CCC1CC2)/c1ccc2ccccc2c1 | 2.8 µM | – | – | 0.5 µM | – | 88.2 µM | 900 nM | Not Active | – | 25.6 µM | > 1000 nM | – | 3 µM (≈ 0.748 µg/mL) | – | 42.2% | – | 57.8% | – |
| C(=C1CN2CCC1CC2)c1ccc(C2OCCO2)cc1 | > 111 µM | 14.1% | 11.7% | 12.5 µM | 54.9% | 38.6 µM | 14200 nM | Not Active | 6.7% | 212 µM | > 1000 nM | 12.7% | > 10 µM | – | – | – | – | – |
| c1ccc(CC2CN3CCC2CC3)cc1 (stereo not given) | 130 µM | 14.9% | 51.3% | 60.6 µM | 2.8% | > 149 µM | 5400 nM | Not Active | 2.9% | > 447 µM | > 1000 nM | 23.2% | > 10 µM | – | – | – | – | – |
